Source: PubChem BioAssay
Hits are enriched below; roughly 2.5% of the tested compounds scored in any of these assays.
PAD4 FP inh – human PAD4 inhibitors, primary screen, biochemical, fluorescence polarization, 1536-well format | Protein-arginine deiminase type-4 (Homo sapiens), Q9UM07 | recombinant PAD4, RCA probe fluorescence polarization | inhibition, % at 6.36 µM | hit rate 0.41% among 330,000 | AID 485272, 2010;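 active means percent inhibition above a cutoff equal to the mean of all tested compounds plus 3 SD, cut at about 15% in these data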;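 further: 0% = PAD4 with RCA probe and DMSO and 100% = probe without PAD4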
PRMT1 FP inh – PRMT1 methyltransferase inhibitors, primary screen, biochemical, fluorescence polarization. recombinant PRMT1, activity-based probe fluorescence polarization. inhibition, % at 2.79 µM. hit rate 1.3% among 370,000. AID 652257, 2013;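 active means inhibition above about 21% made by adding two undisclosed values, limit read from the data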
Target sequence (Q99873 whole entry, looked up): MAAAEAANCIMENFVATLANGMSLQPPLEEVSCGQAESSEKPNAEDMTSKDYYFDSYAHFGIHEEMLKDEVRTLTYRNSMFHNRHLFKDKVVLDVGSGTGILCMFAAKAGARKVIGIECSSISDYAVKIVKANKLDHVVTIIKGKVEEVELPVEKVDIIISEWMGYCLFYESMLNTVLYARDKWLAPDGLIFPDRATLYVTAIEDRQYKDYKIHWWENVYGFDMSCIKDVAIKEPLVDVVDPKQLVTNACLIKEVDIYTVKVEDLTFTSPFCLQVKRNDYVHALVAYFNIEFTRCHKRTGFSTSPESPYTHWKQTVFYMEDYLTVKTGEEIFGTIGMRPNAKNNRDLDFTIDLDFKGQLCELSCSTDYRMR
TDP2 inh – human TDP2 enzyme inhibitors, primary screen, biochemical, epi absorbance, recombinant enzyme | T5PNP hydrolysis, p-nitrophenol absorbance 415 nm | hit rate 0.34% among 370,000 | Tyrosyl-DNA phosphodiesterase 2 (Homo sapiens), O95551 | AID 720702, 2013 | inhibition, % at 12.8 µM;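 active means inhibition above the mean of all tested compounds plus 3 SD, set per campaign, cut at about 25% in these data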;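 further: 0% = DMSO with enzyme and 100% = buffer with substrate but no TDP2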
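Incubation: 2 h at 37 °C; Test system: recombinant human TDP2; Quantity: enzyme 120 nM; Read-out basis: percent inhibition; Medium: 50 mM Tris-HCl pH 7.5 with Mg2+, KCl, DTT, BSA; Repeats: single replicate; Compound: 12.8 µM single point, 1% DMSO; Signal: epi absorbance; Reagent: 5 mM T5PNP chromogenic substrate; Benchmarks: no-enzyme high, DMSO-plus-enzyme low.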
CTSL1 counter – Fasciola hepatica cathepsin L1 inhibitors, primary screen, counter-screen for PFM18AAP inhibitor project, biochemical, QFRET, fluorogenic peptide substrate. recombinant F. hepatica cathepsin L1, Z-Leu-Arg-MCA fluorescence. inhibition, % at 5.96 µM. hit rate 0.49% among 300,000. AID 1906, 2009;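 active means inhibition above the mean of all tested compounds plus 3 SD, set per screening campaign, cut at about 17% in these data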;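 further: 0% = plate median of test compound wells and 100% = 1 µM Z-Phe-Ala-diazomethylketone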
GSTO1 inh – inhibitors of recombinant GSTO1, primary screen, counter-screen for RBBP9 inhibitor project, biochemical, fluorescence polarization | activity-based probe fluorescence polarization | inhibition, % at 5.96 µM | hit rate 1.1% among 300,000 | AID 1974, 2009;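 active means inhibition above the campaign mean inhibition plus 3 SD, cut at about 35% in these data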;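 further: 0% = GSTO1-1 with DMSO and 100% = wells lacking GSTO1-1 enzyme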
Target sequence (P78417 whole entry, looked up): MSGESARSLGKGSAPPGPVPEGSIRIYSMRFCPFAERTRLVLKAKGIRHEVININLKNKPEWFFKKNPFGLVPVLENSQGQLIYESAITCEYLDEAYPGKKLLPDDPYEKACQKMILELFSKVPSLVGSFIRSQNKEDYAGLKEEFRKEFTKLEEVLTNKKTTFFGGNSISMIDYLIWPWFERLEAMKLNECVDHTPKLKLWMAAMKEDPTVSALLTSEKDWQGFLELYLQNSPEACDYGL
PRMT1 inh conf – PRMT1 methyltransferase inhibitors, confirmation, biochemical, fluorescence polarization, triplicate. shares compounds with PRMT1 FP inh. recombinant His-PRMT1, activity-based probe fluorescence polarization. inhibition, % at 2.79 µM. hit rate 42% among 3,300. AID 687036, 2013;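 active means mean inhibition across replicates above the hit cutoff derived for the earlier primary screen, cut at about 22% in these data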
Active calls of the source: *; nt = no result shown.

SMILES | PAD4 FP inh | PRMT1 FP inh | TDP2 inh | CTSL1 counter | GSTO1 inh | PRMT1 inh conf
O=C(CC1SC(=O)N(c2ccccc2)C1=O)Nc1ccc(Cl)cc1 (centres undefined) | -10.8 | 26.3* | -2.5 | 6.9 | -64.2 | 91.9*
COC(=O)C1=C(O)/C(=C\c2ccc(CNS(=O)(=O)c3ccc(Cl)cc3)o2)N=C1C | -2.1 | 56.1* | 0.6 | 2.7 | 8.7 | 14.8
Nc1ccc(Nc2ccccc2)c(Cl)c1 | 4.0 | 4.1 | 3.5 | 7.0 | 5.8 | nt
CCc1ccccc1N1C(=O)CC(Sc2nccc(C)n2)C1=O (centres undefined) | 1.1 | 13.8 | 3.0 | 0.0 | 1.5 | nt
O=C(OCCN1CCN(C2CN(Cc3cn(Cc4ccc([N+](=O)[O-])cc4)nn3)S(=O)(=O)C2)CC1)c1cc2ccccc2o1 (centres undefined) | nt | 3.1 | 10.7 | nt | nt | nt
Nc1c(C(=O)Nc2ccccc2)sc2nc(-c3cccnc3)ccc12 | -4.1 | 39.6* | -9.2 | -1.4 | 6.4 | 2.2
Cc1ccccc1NC(=O)N(C)[C@H]1C[C@H]2c3[nH]c4c(-c5ccccc5)cccc4c3CCN2C[C@H]1[C@H](C)O | nt | 1.5 | 2.0 | nt | nt | nt
COc1ccc(CCN(C)C2CC(=O)N(c3ccccc3)C2=O)cc1OC (centres undefined) | 1.5 | 45.6* | 5.5 | -1.6 | 7.5 | 2.0
COc1ccc2c(c1)CCCN2C(=O)C1CCCN(S(=O)(=O)c2ccc(Br)s2)C1 (centres undefined) | nt | 4.4 | 5.5 | nt | nt | nt
O=C(/C=C/c1ccc(-c2ccccc2[N+](=O)[O-])o1)c1ccc(F)cc1 | -5.0 | 33.0* | 10.8 | 5.6 | -5.2 | 5.0
Cc1cccc(-c2cccc3c4c([nH]c23)[C@@H]2C[C@H](N(C)C(=O)Nc3ccccc3)[C@H]([C@H](C)O)CN2CC4)c1 | nt | 1.0 | -10.4 | nt | nt | nt
Cc1ccc(S(=O)(=O)NCCSCc2ccco2)cc1 | -1.8 | 1.9 | 16.9 | -1.7 | 6.3 | nt
CCc1[nH]c(=O)[nH]c1C(C)S(=O)(=O)c1ccc(C)cc1 (centres undefined) | -0.6 | 42.7* | -5.4 | -3.6 | -2.4 | 33.8*
Cc1ccc(S(=O)(=O)SCCCSS(=O)(=O)c2ccc(C)cc2)cc1 | nt | 95.7* | -0.7 | nt | nt | 91.5*
COc1ccc2cc3c(N)c(C(=O)N4CCCC4)sc3nc2c1 | -1.9 | 40.8* | -2.8 | 2.9 | 5.5 | -0.1
Cc1ccc2nc(-c3ccco3)c(Cc3ccccc3C(F)(F)F)n2c1 | nt | 33.4* | 1.3 | nt | nt | 19.5
COC(=O)c1ccccc1NC(=O)NCC1CCN(Cc2ccc(OC)cc2)CC1 | nt | 1.8 | 5.2 | nt | nt | nt
CC1(C)Cc2c(c(N3CCOCC3)nc3sc(C(=O)Nc4ccccc4)c(N)c23)CO1 | -7.0 | 27.2* | -14.3 | -0.1 | -1.6 | 23.5*
O=C(c1ccncc1)N1CC[C@H]2[C@H](CCCN2Cc2ccccc2)C1 | nt | -1.6 | -0.4 | nt | nt | nt
CC(C)C[C@H]1CNC(=S)N1CC1CCCN1C[C@H](CC(C)C)N1C[C@H](Cc2ccccc2)N(CC2CCCCCC2)C1=S (some centres undefined) | nt | 31.2* | -12.4 | nt | nt | 1.3
O=C(/C=C/c1ccc(O)cc1)c1ccccc1 | -2.5 | -1.2 | 9.7 | -8.6 | -1.4 | nt
COc1ccc(/C=N/Nc2ncnc(Cl)c2N)cc1OC | -4.5 | 5.9 | 2.0 | 3.0 | 11.2 | nt
[N-]=C=C1C(=O)NC(=O)C([n+]2ccc(-c3ccncc3)cc2)C1c1ccccc1C(F)(F)F (centres undefined) | 3.3 | 7.8 | -1.3 | -6.4 | 11.3 | nt
O=C(O)CCCCN1C(=O)C=CC1=O | nt | 76.8* | -2.3 | nt | nt | 95.0*
CCC(C)(C)n1nnnc1C(c1ccc(O)c(OC)c1)N1CCN(c2nc3ccccc3s2)CC1 (centres undefined) | -3.3 | 36.5* | 4.2 | -3.4 | -0.4 | 35.8*
SMILES | PAD4 FP inh | PRMT1 FP inh | TDP2 inh | CTSL1 counter | GSTO1 inh | PRMT1 inh conf
CN1CC=C2C(C#N)=C(N)C(C#N)(C#N)C(CCc3ccccc3)C2C1 (centres undefined) | 2.5 | nt | nt | -2.2 | 1.9 | nt
COc1ccc(S(=O)(=O)/N=C2/NC(=O)/C(=C/c3ccco3)S2)cc1 | -6.0 | 46.9* | 10.1 | 9.8 | 6.1 | 6.3
CCN(CC)c1ccc(NC(=O)c2cccc(C)c2)cc1S(=O)(=O)Nc1ccccc1OC | -2.8 | 33.6* | -5.4 | 2.9 | -1.6 | 4.5
COc1ccc(N=C2NC(=O)/C(=C/c3ccco3)S2)cc1 | 0.7 | 6.1 | -7.3 | 2.8 | -9.5 | nt
O=C(CSC1=NCCN1)Nc1ccccc1[N+](=O)[O-] | -1.8 | 54.8* | 7.1 | 3.9 | 18.4 | 19.3
N#C/C(=C\c1ccc2c(c1)OCO2)C(N)=S | 0.1 | 25.5* | -4.1 | 0.5 | 18.9 | 6.7
Cc1ccc(S(=O)(=O)c2nc(S(C)(=O)=O)sc2N2CCC(C)CC2)cc1 | 0.8 | 27.6* | -11.7 | -2.3 | -8.8 | 1.0
C=CCn1c(CSc2ccccc2[N+](=O)[O-])n[nH]c1=S | -2.4 | 24.9* | -16.3 | -0.3 | 9.2 | 5.2
CC(C)(C)N(Cc1cn(CC2CCCCC2)nn1)S(=O)(=O)c1ccccc1Br | nt | 4.0 | -2.9 | nt | nt | nt
Cc1nc(NC(=O)CSc2nc(N)cc(N)n2)sc1C | 0.1 | -2.7 | -7.1 | -2.2 | 17.3 | nt
Cc1ccc(C)n1-c1sc2c(c1C(=O)O)CCCC2 | -3.6 | 27.0* | 16.5 | -5.8 | 7.2 | 1.4
C=CC[C@H]1c2ccccc2[C@H]2N3N=Cc4ccccc4[C@H]3[C@H](CCCC)C(=O)N2N1C(=O)c1ccccc1 | nt | 2.2 | 2.9 | nt | nt | nt
S=C(Nc1ccccc1Cl)OCCN1CCCC12CCC(c1ccccc1)CC2 (centres undefined) | nt | 57.5* | 5.3 | nt | nt | 41.5*
COC(=O)[C@]12C[C@H](CC(=O)N3CCN(C(=O)C4CC4)CC3)C(=O)N(CCc3ccc(OC)c(OC)c3)C1=C[C@H](C1CCCC1)O[C@@H]2C | nt | 0.6 | -3.4 | nt | nt | nt
CC[C@]1(C(=O)OC)[C@H]2C(=O)N(Cc3ccccc3)C(=O)[C@H]2[C@H]2CN=C(SCC(=O)c3ccccc3)N21 | 4.8 | 53.9* | 6.3 | nt | nt | 58.2*
CN(C)CC(=O)N[C@H]1C[C@@H]2O[C@@H](CO)CC[C@@H]2O[C@@H]1CCc1ccc(C2=CCCCC2)cc1 | nt | -0.4 | 3.1 | nt | nt | nt
Oc1ccc(C=Nc2ccc(N3CCOCC3)cc2)c(O)c1 | 12.1 | 3.5 | 11.8 | 4.2 | 19.3 | nt
Cc1ccc(CNC(=O)CSc2nccn(-c3ccc(C)c(F)c3)c2=O)cc1 | -1.3 | 36.9* | 11.9 | 2.5 | 3.4 | 18.8
N#Cc1cc(F)cc(OC[C@@H](O)CN2CCC(C(O)(c3ccccc3)c3ccccc3)CC2)c1 | nt | -2.4 | -4.0 | nt | nt | nt
CC(=O)CC[C@H]1CC[C@]2(CCCN(S(=O)(=O)C3CCCCC3)C2)O1 | nt | 3.6 | 0.3 | nt | nt | nt
